VIM-2 inhibitor – blocks Pseudomonas aeruginosa VIM-2 metallo-beta-lactamase. purified VIM-2, nitrocefin hydrolysis, epi-absorbance fluorescence. inhibition, % at 5.6 µM. 290,000 tested, 0.89% active. AID 1527;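 active means inhibition above the mean of all tested compounds plus 3 SD, cutoff set per screening run, cut at about 7.5% in these data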;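 further: red hydrolysis product quenches plate fluorescence so inhibitors raise well fluorescence; 0% = enzyme with DMSO and 100% = DMSO without enzyme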
SUMO Mot1 rescue – SUMOylation pathway inhibition by Mot1-301 growth rescue | growth rescue, % at 18.8 µM | S. cerevisiae Mot1-301 growth rescue, ATP luminescence, 38.5C; percent above DMSO median, 100 means doubled | 320,000 tested, 1% active | AID 2716;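 active means every valid replicate shows activation above 250% relative to neutral control wells; inactive means the rest, any valid replicate at or below 250%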;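 further: OY570 slx delta 5 strain wells were the positive control but not used for scaling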
IMP-1 inhibitor – inhibitors of Pseudomonas aeruginosa IMP-1 metallo-beta-lactamase | purified IMP-1, nitrocefin hydrolysis, epi-absorbance fluorescence | AID 1556 | 290,000 tested, 0.45% active | inhibition, % at 5.6 µM;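 active means inhibition above the mean plus 3 SD of all compounds in the same screening run, cut at about 4.5% in these data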;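 further: 0% = IMP-1 with DMSO and 100% = DMSO wells lacking enzyme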
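system = purified recombinant IMP-1 beta-lactamase | amount = 0.2 nM IMP-1, as dispensed | medium = HEPES buffer pH 7.1 with ZnSO4 and Brij 35 | times = 25 °C, 15 min preincubation, 25 min reaction | detection = plate fluorescence quenching by hydrolysis product, ex 480/em 530 nm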
PolyA inh – blocks polyadenylation in yeast reporter cells; S. cerevisiae SKY197-pL101 polyadenylation reporter, beta-gal luminescence; efflux-impaired pdr1/pdr3 knockout yeast; score 100 = 6 SD above DMSO; activity score, % at 12 µM; 300,000 tested, 0.02% active; AID 1875;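 active means lowest replicate activity score at least 50, where 100 means six control SD above control mean; inconclusive means lowest score under 50 but half or more replicates reach 50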;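 further: yeast exposed to compound for 9 h at 30 °C; higher score means more reporter readthrough which indicates perturbed polyadenylation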
NLRP3 yeast inh – NALP3 inhibition in yeast; inhibition, % at 10 µM; 330,000 tested, 0.39% active; Yeast reconstituted NLRP3/ASC/caspase-1, beta-gal luminescence, 24 h;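 active means inhibition of 50% or more; inactive means inhibition below 50%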;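 further: plate controls were induced DMSO wells for no effect and uninduced yeast grown without galactose for full effect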
NALP1 yeast inh – inhibitors of NALP1 inflammasome in yeast; S. cerevisiae NALP1/ASC/caspase-1 growth, X-gal OD620, 72 h; inhibition, % at 10 µM; 280,000 tested, 0.61% active; in the data active means inhibition mostly above about 24%, no sharp cut-off; inactive means mostly below about 32%
Starred values were filed as active, the others as inactive; ? = inconclusive; · = not tested or not shown. The list is not random: actives were taken first. Their share in the collection is about 2.9%.

SMILES | VIM-2 inhibitor | SUMO Mot1 rescue | IMP-1 inhibitor | PolyA inh | NLRP3 yeast inh | NALP1 yeast inh
CC(Oc1ccccc1)C(=O)OCC(=O)N1CC(=O)Nc2ccccc21 (stereo not drawn) | -2 | -8 | -2 | 5 | 6 | 24*
O=C(Cc1ccccc1)N/N=C/c1cc(Br)cc(Cl)c1O | -1 | 358* | -1 | 3 | 24 | 19
Cc1ccc(-c2nn(C)c(=O)c3ccccc23)cc1CNS(C)(=O)=O | 7 | · | -2 | 7 | 9 | 13
CCN1C(=O)c2cccc3c(S(=O)(=O)Nc4ccc(O)c(C(=O)O)c4)ccc1c23 | 8.2* | -10 | -3 | -5 | 12 | 2
CN(C(=O)COc1cccc(C#N)c1)C1CCS(=O)(=O)C1 (stereo not drawn) | · | 14 | · | · | 8 | ·
Cc1c(CCC(=O)O)c(=O)oc2c(C)c3occ(-c4ccc(Br)cc4)c3cc12 | 4 | 8 | 24* | 7 | 23 | 3
CCc1ccccc1OCC(=O)Nc1cc(S(=O)(=O)N(CC)CC)ccc1N1CCOCC1 | · | -1 | · | · | 10 | ·
O=C(CNC(=O)c1ccccc1F)OC(C(=O)Nc1cc(C(F)(F)F)ccc1Cl)c1ccccc1 (stereo not drawn) | 0 | -11 | -2 | -24 | -17 | 41*
Oc1ccc(N=Nc2ccccc2)o1 | 0 | 313* | -1 | 2 | 32 | 19
Cc1cnc(NC(=O)Cc2ccc(C)c(C)c2)s1 | -4 | 3 | 8.7* | 3 | 16 | -2
O=C(CSCc1ccc(F)cc1)NCc1ccc(F)cc1 | -4 | -4 | -4 | -4 | 6 | 28*
CCCCNC(=O)c1oc2ccc(S(=O)(=O)N3CCCC3)cc2c1C | -2 | 21 | 5.9* | -8 | 16 | 9
Cc1ccc(SCC(=O)OCC(=O)NC(C)c2ccc(F)cc2)cc1 (stereo not drawn) | · | 17 | · | · | 11 | ·
CC(=O)C(C)Oc1ccc2c3c(c(=O)oc2c1C)CCCC3 (stereo not drawn) | 10* | -2 | -5 | 1 | 12 | 6
Cc1ccnc(NC2CCCCC2)c1 | 0 | 4 | -1 | 0 | 16 | 21*
CCOc1ccc(NC(=O)c2ccccc2NC(=O)c2cccnc2)cc1 | 1 | 65 | -1 | 2 | 24 | 15
COC(=O)COc1ccc2oc(=O)cc(-c3cc4cccc(OC)c4o3)c2c1 | -2 | 12 | 9.7* | -14 | 5 | 12
Cc1ccc(-c2nnn(CC(=O)Nc3cccc4cccnc34)n2)o1 | -2 | 353* | -3 | · | -5 | 16
Cn1c2ccc(F)cc2c2nnc(SCC(=O)Nc3cccc(O)c3)nc21 | 8.8* | 5 | 1 | 14 | 6 | -4
COC(=O)CCC(=O)OC1(C)C(=O)C=C2C=C(C3CC3)N(Cc3ccc(OC)cc3)C=C2C1=O (stereo not drawn) | · | 4 | · | 0 | 19 | ·
CN(C)S(=O)(=O)c1cccc(NC(=S)N/N=C/c2ccco2)c1 | 1 | -9 | -3 | -8 | 15 | -8
CCc1c(C)sc(NC(=O)c2ccco2)c1C#N | 0 | · | -2 | -1 | 13 | 31
COc1cccc(C2C(C(=O)c3ccco3)=C(O)C(=O)N2CCN(C)C)c1OC (stereo not drawn) | -3 | 470* | -3 | 12 | 12 | 33
NC(=O)C1CCN(C2=C(NS(=O)(=O)c3ccccc3)C(=O)c3ccccc3C2=O)CC1 | 8.8* | -14 | 0 | -14 | 13 | -3
COC(=O)CN(c1ccccn1)S(=O)(=O)c1ccccc1 | -2 | · | -3 | 2 | -6 | 13
CC1CC(C)CN(C(=O)COC(=O)CNC(=O)C23CC4CC(CC(C4)C2)C3)C1 (stereo not drawn) | · | 6 | · | 0 | 2 | ·
COc1cccc(NC(=O)C2CCC(CNC(=O)[C@@H]3Cc4ccccc4CN3)CC2)c1 (stereo partly drawn) | 0 | -6 | 0 | -4 | 0 | 27
O=[N+]([O-])c1ccc2nc(CCCc3nc4ccc([N+](=O)[O-])cc4[nH]3)[nH]c2c1 | -3 | 5 | -3 | 4 | 7 | 32*
O=C(NC1CCN(Cc2ccccc2)C1)c1cc(COc2ccc(F)cc2F)on1 (stereo not drawn) | -2 | -19 | 0 | 4 | 21 | 28*
NC(=S)N=Nc1c(O)n(CCCl)c2ccc(Cl)cc12 | 5 | 341* | -3 | -27 | 19 | 12
